What follows are compounds tested against T1, GFP-myo1e-tail (His6-GFP-myo1e-tail) (Homo sapiens, UniProt Q12965) (assay: LUV sedimentation, GFP fluorescence of supernatant).
T1 sequence (Q12965 710-1108): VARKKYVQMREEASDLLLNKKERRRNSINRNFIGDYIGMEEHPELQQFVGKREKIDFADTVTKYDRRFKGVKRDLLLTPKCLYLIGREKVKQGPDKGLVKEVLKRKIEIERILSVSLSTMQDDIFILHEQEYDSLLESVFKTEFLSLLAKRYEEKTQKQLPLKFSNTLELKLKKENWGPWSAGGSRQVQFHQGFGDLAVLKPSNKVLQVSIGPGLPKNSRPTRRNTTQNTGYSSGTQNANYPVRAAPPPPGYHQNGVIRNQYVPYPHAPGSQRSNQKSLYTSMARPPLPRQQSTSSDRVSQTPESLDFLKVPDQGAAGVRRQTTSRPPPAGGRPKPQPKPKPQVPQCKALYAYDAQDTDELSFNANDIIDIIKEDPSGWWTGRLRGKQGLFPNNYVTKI
Type: binding
Procedure, shortened: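 His6-GFP-myo1e-tail co-expressed with calmodulin in Sf9 cells, purified on Ni-NTA then MonoS, and quantified by A488 (ε 55,000 M⁻¹cm⁻¹). 40 nM protein was mixed with sucrose-loaded 100-nm LUVs (e.g., DOPC with 2% phosphoinositide) in HNa100 (10 mM HEPES pH 7.0, 100 mM NaCl, 1 mM EGTA, 1 mM DTT) with 1 µM calmodulin and 0.25 mg/ml GST. Spun 150,000 × g, 30 min, 25°C; supernatant GFP fluorescence read. Hyperbolic fit gave K_eff versus total lipid.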

Row | Kd | SMILES
1 | 3.2 ± 0.4 µM | CCCCCCCC/C=C\CCCCCCCC(=O)OC[C@H](COP(=O)(O)O[C@H]1[C@H](O)[C@@H](OP(=O)(O)O)[C@H](OP(=O)(O)O)[C@@H](OP(=O)(O)O)[C@H]1O)OC(=O)CCCCCCC/C=C\CCCCCCCC [2% 18:1 PtdIns(3,4,5)P3, 1,2-dioleoyl-sn-glycerol-3-phospho-(1’-myo-inositol-3’,4’,5’-trisphosphate)]
2 | 13 ± 2.1 µM | CCCCCCCC/C=C\CCCCCCCC(=O)OC[C@H](COP(=O)(O)O[C@@H]1[C@H](O)[C@H](OP(=O)(O)O)[C@@H](O)[C@H](OP(=O)(O)O)[C@H]1O)OC(=O)CCCCCCC/C=C\CCCCCCCC [2% 18:1 PtdIns(3,5)P2, 1,2-dioleoyl-sn-glycerol-3-phospho-(1’-myo-inositol-3’,5’-bisphosphate)]
3 | > 400 µM | CCCCCCCC/C=C\CCCCCCCC(=O)OC[C@H](COP(=O)([O-])OCC[N+](C)(C)C)OC(=O)CCCCCCC/C=C\CCCCCCCC [100% DOPC, 1,2-dioleoyl-sn-glycero-3-phosphocholine]

Row | SMILES | Kd
4 | CCCCCCCC/C=C\CCCCCCCC(=O)OC[C@H](COP(=O)(O)OC[C@H](N)C(=O)O)OC(=O)CCCCCCC/C=C\CCCCCCCC [80% DOPS, 1,2-dioleoyl-sn-glycero-3-phospho-L-serine] | 0.51 ± 0.1 µM
